Compound activity (PubChem BioAssay)
Hits are enriched below; roughly 2.8% of the tested compounds scored in any of these assays.
DENV2 CPE: inhibitors of DENV2 cytopathic effect, primary screen, cell-based, plate reader, single concentration; CPE inhibition, % at 9.99 µM; DENV2-infected cells, cytopathic effect rescue; 350,000 compounds, 1.7% hits; in the data active = CPE inhibition above about 20%, passing the limit was not always enough; inconclusive = no clear call, values can overlap the other calls; tested in BHK-21 cells
SIRT5 inh: SIRT5 desuccinylase inhibitors, primary screen, biochemical, fluorescence imaging, single point, set 5. Purified SirT5, succinyl-peptide AMC, trypsin-coupled fluorescence. NAD-dependent protein deacylase sirtuin-5, mitochondrial (Homo sapiens), Q9NXA8. 330,000 compounds, 1.1% hits. inhibition, % at 15 µM. AID 652115, 2013; in the data active = inhibition above about 15%; inconclusive = no clear call, values can overlap the other calls
Target sequence (Q9NXA8 whole entry, looked up): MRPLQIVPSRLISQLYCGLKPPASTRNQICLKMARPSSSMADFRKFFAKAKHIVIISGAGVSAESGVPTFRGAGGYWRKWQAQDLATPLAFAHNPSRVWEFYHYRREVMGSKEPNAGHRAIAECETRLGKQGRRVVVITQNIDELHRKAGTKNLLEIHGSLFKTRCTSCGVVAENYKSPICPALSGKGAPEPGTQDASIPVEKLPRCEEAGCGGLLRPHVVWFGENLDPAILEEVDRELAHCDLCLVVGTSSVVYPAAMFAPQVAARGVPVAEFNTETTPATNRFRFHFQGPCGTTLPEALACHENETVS
E-sel inducer: E-selectin induction in HUVECs, primary screen, imaging, HUVEC, immunofluorescence imaging, single point; normalized: neutral wells 0, TNF-alpha wells 100; activation, % at 7.58 µM; P16581; 260,000 compounds, 0.37% hits;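 active = mean E-selectin-positive cell signal at least 10% of the positive control, reached in at least 60% of replicates, without over 20% cell loss; inconclusive = no rule given, readout overlaps actives, possibly toxicity-flagged; inactive = the rest, including those meeting only one limit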
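material = human umbilical vein endothelial cells (HUVEC), E-selectin induction | quantity = 3,000 cells/well | medium = EGM-2 growth medium on 0.1% gelatin-coated wells | technique = immunofluorescence imaging | read-out basis = % PE-positive cells | control set = TNF-alpha positive control, DMSO neutral control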
Hits are given with their value; . = inactive; ? = inconclusive; / = no result given; ! = not active in a repeat.

SMILES	DENV2 CPE	SIRT5 inh	E-sel inducer
CC(=O)N1[C@H](CO)[C@H](c2ccc(-c3ccc(C#N)cc3)cc2)C12CN(C(=O)C1CC1)C2	62	.	.
COC(=O)N1C(=O)[C@](c2ccc(Cl)cc2)(C(C)C)N1C(=O)OC	50.2	/	.
CO[C@H]1CN(C)C(=O)c2ccc(NC(=O)Nc3cc(F)ccc3F)cc2OC[C@H](C)NC[C@@H]1C	.	.	.
Cc1noc(C)c1NC(=O)N(C)C[C@@H]1Oc2ccc(NC(=O)NC3CCCCC3)cc2CC(=O)N([C@@H](C)CO)C[C@H]1C	23.7	.	.
Clc1ccc(C=Cc2ccccn2)c(Cl)c1	38	.	/
C[C@H](CO)N1C[C@H](C)[C@@H](CN(C)Cc2ccc(F)cc2)Oc2ncc(C3=CCCC3)cc2C1=O	.	.	.
C[C@H](CO)N1C[C@H](C)[C@@H](CN(C)C(=O)C2CCCCC2)OCCCC[C@H](C)Oc2ccc(NC(=O)Nc3cccc4ccccc34)cc2C1=O	.	.	.
COc1ccc(CN(C)C[C@H]2Oc3c(NS(=O)(=O)c4ccc(C)cc4)cccc3C(=O)N([C@H](C)CO)C[C@@H]2C)cc1	31.3	.	.
COC(=O)C1=C(C)N(Cc2cccc(C(F)(F)F)c2)C(=NCc2ccc(C(F)(F)F)cc2)NC1c1ccccc1C(F)(F)F (stereo unspecified)	27.6	.	.
CNC[C@H]1OCCCC[C@@H](C)Oc2ccc(NC(=O)Nc3ccc(F)cc3)cc2C(=O)N([C@H](C)CO)C[C@@H]1C	/	/	.
C[C@H](CO)N1C[C@H](C)[C@@H](CN(C)C(=O)Nc2ccc3c(c2)OCO3)Oc2c(NC(=O)C3CC3)cccc2C1=O	.	22.4!	.
CCN(CC)CCN1C(=O)C2C(C(=O)Nc3cccc(C)c3)C3C=CC2(O3)C1C(=O)NC1CCCC(C)C1C (stereo unspecified)	.	19.0	/
C[C@@H]1CCCCO[C@H](CN(C)C(=O)Nc2ccc(C(F)(F)F)cc2)[C@H](C)CN([C@H](C)CO)C(=O)c2cc(NS(=O)(=O)c3cn(C)cn3)ccc2O1	.	.	.
COC(=O)C1=C(C)N(Cc2cccc(C(F)(F)F)c2)C(=NCc2ccccc2C(F)(F)F)NC1c1ccccc1C(F)(F)F (stereo unspecified)	.	.	.
CCOc1cc(C(=O)OC(C)C(=O)Nc2ccc(S(N)(=O)=O)cc2)ccc1OCC(=O)N1CCOCC1 (stereo unspecified)	.	19	.
C[C@@H]1CN([C@H](C)CO)C(=O)c2cc(C#CCN(C)C)cnc2O[C@@H]1CN(C)C(=O)c1ccc2c(c1)OCO2	.	.	/
CC(C)NC(=O)N(C)C[C@@H]1OCCCC[C@@H](C)Oc2ccc(NS(=O)(=O)c3ccc(F)cc3)cc2C(=O)N([C@@H](C)CO)C[C@@H]1C	.	.	.
Cc1ccnc(NC(NC(=O)C(C)C)(C(F)(F)F)C(F)(F)F)c1	.	.	136
Cc1ccc(S(=O)(=O)N(C)C[C@@H]2OCCCC[C@H](C)Oc3ccc(NC(=O)Nc4cccc5ccccc45)cc3C(=O)N([C@@H](C)CO)C[C@H]2C)cc1	.	.	.
O=C(C[C@@H]1C=C[C@@H](NC(=O)C2CCOCC2)[C@@H](CO)O1)NCc1ccccc1Cl	.	.	.
O=C(C[C@@H]1CC[C@@H]2[C@H](COC[C@H](O)CN2C(=O)c2cccnc2)O1)NCc1ccc(Cl)cc1	.	.	.
C[C@@H]1CN([C@H](C)CO)C(=O)c2cc(-c3ccccc3)cnc2O[C@@H]1CN(C)C(=O)c1ccccc1F	105.3	.	.
COc1ccc2c3c(n(C)c2c1)[C@H](CO)N(Cc1cccc(F)c1)CC31CCN(C)CC1	.	/	.
O=C(N[C@@H]1CC[C@H](CC(=O)N2CCN(c3ccccc3)CC2)O[C@H]1CO)c1ccccc1	?	.	.
CC1OC2(C)OC(=N)C1(C#N)C(C#N)(C#N)C2c1ccccc1 (stereo unspecified)	?	.	/
SMILES	DENV2 CPE	SIRT5 inh	E-sel inducer
C[C@@H]1CN([C@H](C)CO)C(=O)c2cccc(NC(=O)c3ccc(-c4nccs4)cc3)c2O[C@H]1CN(C)S(C)(=O)=O	.	.	.
O=C(C[C@@H]1CC[C@H]2[C@@H](COC[C@@H](O)CN2S(=O)(=O)c2cccc(Cl)c2)O1)N1CCOCC1	24	.	.
O=C(c1cccnc1)N1CC(=O)N2[C@H](C1)[C@@H](c1ccc(-c3ccccc3F)cc1)[C@@H]2CO	34.7	.	.
CCCN(C)C[C@H]1Oc2cc(C3=CCCC3)ccc2S(=O)(=O)N([C@H](C)CO)C[C@@H]1C	/	/	.
O=C(C1CC1)N1[C@@H](CO)[C@@H](c2ccccc2)C12CN(Cc1cncnc1)C2	.	.	.
C[C@H]1CN([C@@H](C)CO)C(=O)c2cc(C3=CCCCC3)cnc2O[C@@H]1CN(C)C(=O)Cc1ccncc1	/	/	.
Cc1cc(NC(=O)c2ccc(F)cc2)no1	.	/	/
Cn1cnc(S(=O)(=O)N[C@H]2C=C[C@H](CC(=O)NCC3CC3)O[C@H]2CO)c1	.	.	.
O=C(C[C@H]1CC[C@@H](NC(=O)C2CCOCC2)[C@H](CO)O1)NCc1ccccc1Cl	.	.	.
O=C(C[C@H]1CC[C@H]2[C@@H](COC[C@H](O)CN2S(=O)(=O)c2cccc(Cl)c2)O1)Nc1ccc(-c2ccccc2)cc1	.	.	.
C[C@@H]1CCCCO[C@H](CN(C)C)[C@H](C)CN([C@H](C)CO)C(=O)c2cc(NC(=O)c3ccncc3)ccc2O1	34.3	.	.
Cc1noc(C)c1NC(=O)Nc1ccc2c(c1)CC(=O)N([C@@H](C)CO)C[C@@H](C)[C@@H](CN(C)C(=O)NC1CCCCC1)O2	.	.	.
CC1(C)CC(=O)C2=C(C1)c1c(ccc3ccccc13)NC2c1cc([N+](=O)[O-])cc([N+](=O)[O-])c1O (stereo unspecified)	.	17	/
Clc1cccc(C2=NOC(c3nnc(-c4ccccc4)o3)C2)c1 (stereo unspecified)	34.6	/	.
COc1ccc(S(=O)(=O)Nc2ccc3c(c2)C(=O)N([C@H](C)CO)C[C@H](C)[C@@H](CN(C)Cc2ccc4c(c2)OCO4)OCCCC[C@H](C)O3)cc1	29.9	.	.
COc1ccc(Cl)cc1NC(=O)C1COc2ccccc2O1 (stereo unspecified)	.	.	/
Cc1noc(C)c1NC(=O)Nc1ccc2c(c1)C(=O)N([C@@H](C)CO)C[C@@H](C)[C@H](CN(C)S(=O)(=O)c1cn(C)cn1)OCCCC[C@@H](C)O2	.	.	.
COc1ccc(S(=O)(=O)N[C@@H]2C=C[C@H](CC(=O)NCCc3ccncc3)O[C@H]2CO)cc1	/	/	.
C[C@@H]1CN([C@H](C)CO)S(=O)(=O)c2ccc(C#CCN(C)C)cc2O[C@H]1CN(C)Cc1ccccc1	.	.	.
O=C(N[C@@H]1CC[C@H](CCn2cc(-c3ccccc3)nn2)O[C@@H]1CO)c1ccccc1F	.	.	.
COc1ccc(NC(=O)Nc2ccc3c(c2)C(=O)N([C@@H](C)CO)C[C@@H](C)[C@@H](CN(C)C(=O)Nc2cccc4ccccc24)OCCCC[C@H](C)O3)cc1	.	.	.
Cc1cccc(C(=O)OCC(=O)NC(=O)c2ccccc2)c1O	.	16.3	.
COc1ccc(-c2ccc3c(c2)[C@@H]2[C@@H](CCN2S(=O)(=O)c2ccccc2F)[C@H](CO)N3C)cc1	.	.	.
O=C(C[C@@H]1C[C@@H]2c3cc(NC(=O)Nc4ccc(C(F)(F)F)cc4)ccc3O[C@@H]2[C@@H](CO)O1)NC1CCCCC1	?	.	.
CC(C)C(OC(=O)c1nsc(Cl)c1Cl)C(=O)NCc1ccccc1 (stereo unspecified)	.	.	32
SMILES	DENV2 CPE	SIRT5 inh	E-sel inducer
CCc1noc(C)c1C(=O)NNC(=O)COc1ccc(C)c(C)c1	.	.	/
COc1cccc(S(=O)(=O)N[C@H]2C=C[C@H](CC(=O)NCc3ccncc3)O[C@@H]2CO)c1	.	.	.
CC(C)(CO)CNC(=O)CCc1nnc(CCCc2ccccc2)o1	.	.	.
C/C=C/c1cnc2c(c1)C(=O)N([C@@H](C)CO)C[C@H](C)[C@@H](CN(C)C(=O)NC1CCCCC1)O2	.	.	.
COc1ccc(OC)c(S(=O)(=O)N(C)CC(=O)N2CCCCC2)c1	.	.	.
O=C(c1cccc(F)c1)N1C[C@H]2[C@@H](c3ccccc31)[C@@H](CO)N2C(=O)C1CC1	.	.	.
